Screening results (PubChem BioAssay)
UCH37 inh = human UCH37 deubiquitinating enzyme inhibition | purified proteasome/UCH37, Ub-AMC cleavage fluorescence | inhibition, % (no concentration beside the values) | 330,000 compounds, 0.33% hits | Q9Y5K5;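 active = mean inhibition over replicate wells above about 20%, limit read from the data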
Target sequence (Q9Y5K5 whole entry, looked up): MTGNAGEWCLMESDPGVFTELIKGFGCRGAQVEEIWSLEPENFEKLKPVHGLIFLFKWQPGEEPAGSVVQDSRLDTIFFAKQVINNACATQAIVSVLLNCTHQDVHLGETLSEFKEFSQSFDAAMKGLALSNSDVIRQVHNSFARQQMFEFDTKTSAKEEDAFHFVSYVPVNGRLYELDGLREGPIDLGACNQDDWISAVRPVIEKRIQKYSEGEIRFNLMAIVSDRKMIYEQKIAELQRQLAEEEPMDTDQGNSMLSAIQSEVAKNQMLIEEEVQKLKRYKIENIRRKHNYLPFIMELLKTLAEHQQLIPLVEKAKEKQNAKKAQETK
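Material: Human UCH37 enzyme supplied as purified proteasome complex | Schedule: 30 min compound-proteasome preincubation then 25 min substrate reaction, room temperature | Detection: AMC fluorescence from Ub-AMC cleavage, excitation 355 nm, emission 460 nm | Benchmarks: Wells without proteasome as full block, compound-free enzyme plus substrate as uninhibited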
HDAC3 inh = blocks human histone deacetylase 3; O15379; recombinant HDAC3, fluorogenic peptide/trypsin coupled, fluorescence; inhibition, % at 8.3 µM; 320,000 compounds, 0.15% hits; AID 2718; in the data active = inhibition above about 26%, passing the limit was not always enough
Target sequence (O15379 whole entry, looked up): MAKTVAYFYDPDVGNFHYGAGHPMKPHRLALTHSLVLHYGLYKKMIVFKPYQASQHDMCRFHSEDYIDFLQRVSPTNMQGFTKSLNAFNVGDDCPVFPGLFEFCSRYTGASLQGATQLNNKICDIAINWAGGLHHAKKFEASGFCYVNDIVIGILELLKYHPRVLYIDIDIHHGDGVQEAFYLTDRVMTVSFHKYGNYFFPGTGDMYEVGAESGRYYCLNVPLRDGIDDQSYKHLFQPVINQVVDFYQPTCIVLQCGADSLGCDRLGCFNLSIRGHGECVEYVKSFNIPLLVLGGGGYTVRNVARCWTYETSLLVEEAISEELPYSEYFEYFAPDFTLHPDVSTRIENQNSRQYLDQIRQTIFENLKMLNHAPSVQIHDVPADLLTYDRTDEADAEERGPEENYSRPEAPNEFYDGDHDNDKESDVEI
PfM18AAP inh = PfM18AAP enzyme inhibition; recombinant PfM18AAP, H-Glu-NHMec fluorogenic cleavage; inhibition, % at 7.35 µM; AID 1822; 290,000 compounds, 1.2% hits;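 active = inhibition above the campaign mean inhibition over all tested compounds plus 3 SD, cut at about 28% in these data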
Rtt109 HAT inh = blocks Candida albicans Rtt109/Vps75 acetyltransferase activity | Q5AAJ8 | purified Rtt109/Vps75, ThioGlo CoA-SH fluorescence, 4 h | inhibition, % at 34.9 µM | 330,000 compounds, 0.16% hits;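 active = inhibition of at least 50% in every replicate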
FAS TE block = inhibitors of human fatty acid synthase thioesterase domain; P49327; recombinant FAS-TE, OMFH fluorogenic substrate, fluorescence endpoint; inhibition, % at 15 µM; 360,000 compounds, 0.67% hits; AID 602261;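 active = compounds whose normalised, plate-corrected inhibition of enzyme fluorescence in the single-dose primary screen is 50% or more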
ALR H2O2 inh = inhibitors of human sulfhydryl oxidase ALR; 290,000 compounds, 3.8% hits; inhibition, % (no concentration beside the values); purified ALR, DTT oxidation, H2O2 HRP-luminol luminescence;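 active = mean replicate inhibition above about 79%, with every replicate also reaching it, limit read from the data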
FAS-TE conf = FAS thioesterase (human) inhibition, confirmation; inhibition, % at 15 µM; 2,300 compounds, 45% hits; shares compounds with FAS TE block; recombinant FAS-TE, OMFH fluorogenic substrate, fluorescence; AID 624325;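 active = compounds inhibiting the enzyme by at least 50% at 15 µM in any one of the replicates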
Of the large screens only hits and unclear results are named; the others gave an inactive call (follow-up assays come after a bar, where shown). An excerpt weighted towards active compounds, which were near 4.6% of everything screened.

O=C(CNc1ccccc1)NN=Cc1ccc2c(c1)OCCO2	none (no result: HDAC3 inh, PfM18AAP inh, Rtt109 HAT inh, FAS TE block, ALR H2O2 inh)
O=C(C/C=N\OCc1ccc([N+](=O)[O-])cc1)Nc1ccc(Br)cc1	FAS TE block 54.8 (no result: UCH37 inh) | FAS-TE conf 57.0
Cc1ccc(S(=O)(=O)Cn2nnnc2C(c2ccccc2)N2CCN(c3ccccc3)CC2)cc1 (stereo unspecified)	FAS TE block 57 | FAS-TE conf inactive
Cn1c2ccccc2c2nnc(SCc3ccc4nonc4c3)nc21	FAS TE block 58 | FAS-TE conf inactive
O=C(Nn1c(C2CCCCC2)nc2ccccc2c1=O)c1ccc(Cl)c([N+](=O)[O-])c1	FAS TE block 57 | FAS-TE conf 60
CC(=NNC(=O)C1CCCN1C(=O)c1ccc([N+](=O)[O-])cc1)c1ccc(Br)cc1 (stereo unspecified)	none (no result: HDAC3 inh, PfM18AAP inh, Rtt109 HAT inh, FAS TE block, ALR H2O2 inh)
CCOc1ccc(C2C(C#N)=C(N)Oc3cc(O)ccc32)cc1OCC (stereo unspecified)	none
CC(=O)Nc1ccc(SC[C@H](Cc2ccccc2)N2CCN(CC(C)C)CCC2=O)cc1	none (no result: PfM18AAP inh, ALR H2O2 inh)
COc1ccc(-n2c(SCc3ccc([N+](=O)[O-])cc3)nnc2-c2ccc(C)cc2)cc1	FAS TE block 58 | FAS-TE conf inactive
O=C(/C=C/c1cccc([N+](=O)[O-])c1)N1CCN(c2ccccn2)CC1	FAS TE block 51 | FAS-TE conf inactive
COc1cc(OC)c(C2=NOC(C(=O)NCc3ccc4c(c3)OCO4)C2)cc1Cl (stereo unspecified)	FAS TE block 59.7 | FAS-TE conf inactive
CC(C)c1ccc(C=Nn2cnnc2)cc1	none (no result: HDAC3 inh, PfM18AAP inh, Rtt109 HAT inh, FAS TE block, ALR H2O2 inh)
N#Cc1ccc(Oc2ccc(-c3nc4ccccc4nc3-c3ccccc3)cc2)cc1C#N	FAS TE block 70 | FAS-TE conf inactive
C=CCOC(=O)COc1ccc2c(C)c(CC)c(=O)oc2c1	FAS TE block 70 | FAS-TE conf 73
COc1ccc(CN(Cc2cc3cccc(C)c3n3nnnc23)C(=O)N2CCOCC2)cc1	FAS TE block 50.1 | FAS-TE conf 47.4
Oc1ccc(C=NNc2ncnc3c2ncn3Cc2ccccc2)cc1O	none (no result: HDAC3 inh, PfM18AAP inh, Rtt109 HAT inh, FAS TE block, ALR H2O2 inh)
COc1ccc(-n2c(CN3CCN(c4ccccc4OC)CC3)nc3ccc([N+](=O)[O-])cc3c2=O)c(OC)c1	none (no result: HDAC3 inh, ALR H2O2 inh)
O=C1C2C3C=CC(c4ccccc4)(C2C(=O)N1c1cccc(Cl)c1)C1C(=O)N(c2cccc(Cl)c2)C(=O)C31 (stereo unspecified)	FAS TE block 65 | FAS-TE conf inactive
O=C(NN=Cc1ccccc1Cl)c1ccc(F)cc1	none (no result: HDAC3 inh, PfM18AAP inh, Rtt109 HAT inh, FAS TE block, ALR H2O2 inh)
Cc1ccc(NC(=O)CCC(=O)NN=Cc2ccco2)c(C)c1	none (no result: HDAC3 inh, PfM18AAP inh, Rtt109 HAT inh, FAS TE block, ALR H2O2 inh)
Cn1cc(Br)c(C(=O)NN=Cc2cc3ccccc3nc2Cl)n1	none (no result: HDAC3 inh, PfM18AAP inh, Rtt109 HAT inh, FAS TE block, ALR H2O2 inh)
CC1(C)CCc2cc(CN3CCN(c4ccccn4)CC3)ccc2O1	none
COc1ccc(-c2nn(-c3ccccc3)cc2/C=N/NC(=O)c2cccc(S(=O)(=O)Nc3ccccc3OC)c2)cc1	FAS TE block 54 (no result: UCH37 inh, ALR H2O2 inh) | FAS-TE conf inactive
COc1ccc(C(=O)NN=Cc2c(CO)cnc(C)c2O)cc1	none (no result: HDAC3 inh, PfM18AAP inh, Rtt109 HAT inh, FAS TE block, ALR H2O2 inh)
O=C(Nc1cccc([N+](=O)[O-])c1)NC1CCCCCCC1	FAS TE block 53 | FAS-TE conf 63
Cc1ccc(Nc2n[nH]c(=S)s2)cc1C	none (no result: UCH37 inh, HDAC3 inh, PfM18AAP inh, Rtt109 HAT inh, ALR H2O2 inh)
COC(=O)c1cc(C(=O)Nc2nnc(CC(C)(C)C)s2)cc([N+](=O)[O-])c1	FAS TE block 52 | FAS-TE conf 59
C[C@@H]1CCCCO[C@@H](CN(C)S(=O)(=O)c2cccs2)[C@@H](C)CN([C@H](C)CO)C(=O)c2cc(NS(=O)(=O)c3ccccc3)ccc2O1	FAS TE block 63 (no result: UCH37 inh, HDAC3 inh, PfM18AAP inh, Rtt109 HAT inh, ALR H2O2 inh) | FAS-TE conf inactive
Cc1ccc(-c2cnc(C(O)c3ccc(C)cc3)[nH]2)cc1 (stereo unspecified)	none (no result: UCH37 inh, HDAC3 inh, PfM18AAP inh, Rtt109 HAT inh, ALR H2O2 inh)
CCN(CC)C(=O)C1CCCN(c2ccc([N+](=O)[O-])cc2/C=N/NC(=O)c2cccc(Br)c2)C1 (stereo unspecified)	FAS TE block 86 (no result: UCH37 inh) | FAS-TE conf inactive
Cc1cccc(COCC(CC(C)C)N2CCN(C(=O)c3ccc(C(C)(C)C)cc3)CCC2=O)c1 (stereo unspecified)	FAS TE block 58.6 (no result: ALR H2O2 inh) | FAS-TE conf 56.4
O=[N+]([O-])c1ccc(Sc2n[nH]c(-c3ccccc3)n2)nc1	FAS TE block 52 | FAS-TE conf 64
O=C(O)CSc1cc(C(=O)c2ccccc2O)cn2c(=O)c3c(-c4ccccc4)csc3nc12	FAS TE block 70, ALR H2O2 inh 98 | FAS-TE conf 79
C[C@@H]1CN([C@H](C)CO)C(=O)c2cc(NC(=O)Nc3ccc(F)cc3)ccc2O[C@@H](C)CCCCO[C@H]1CN(C)S(=O)(=O)c1ccc(Cl)cc1	FAS TE block 69 (no result: UCH37 inh, HDAC3 inh, PfM18AAP inh, Rtt109 HAT inh, ALR H2O2 inh) | FAS-TE conf inactive
Cn1c(/C=C/N(Cc2ccccc2)c2ccccc2)c([N+](=O)[O-])c(=O)n(C)c1=O	FAS TE block 57 | FAS-TE conf 47
C=C(C)C1CC=C(C)C(=NNC(=O)CCC(=O)Nc2ccccc2Cl)C1 (stereo unspecified)	none (no result: HDAC3 inh, PfM18AAP inh, Rtt109 HAT inh, FAS TE block, ALR H2O2 inh)
O=C(c1nn2c(C(F)(F)F)cc(-c3cccs3)nc2c1Br)N1CCCc2ccccc21	FAS TE block 59 | FAS-TE conf inactive
CC(C)NC(=O)COC(=O)c1ccccc1CSC1=NCCS1	none
Cc1ccc(C(=O)NN=Cc2ccc(-c3ccccc3[N+](=O)[O-])o2)cn1	none (no result: HDAC3 inh, PfM18AAP inh, Rtt109 HAT inh, FAS TE block, ALR H2O2 inh)
COc1ccc(NS(=O)(=O)c2cc(NC(=O)c3ccc(Cl)cc3)ccc2N2CCOCC2)cc1	FAS TE block 53 (no result: PfM18AAP inh) | FAS-TE conf inactive
CCS(=O)(=O)C1=NN2C(=N)/C(=C\c3ccc(OC(=O)c4ccco4)c(OC)c3)C(=O)N=C2S1	Rtt109 HAT inh inconclusive (no result: UCH37 inh)
O=C(CSc1nc(=O)n2ccccc2n1)Nc1cccc2ccccc12	none (no result: PfM18AAP inh, ALR H2O2 inh)
CCOc1cc(C=Nn2cnnc2)ccc1OS(=O)(=O)c1ccccc1	none (no result: HDAC3 inh, PfM18AAP inh, Rtt109 HAT inh, FAS TE block, ALR H2O2 inh)
O=C(O)C1CC(c2ccccc2)=NO1 (stereo unspecified)	none
O=C(CSc1nc2ccccc2c(=O)n1-c1ccc(Cl)cc1)N/N=C/C=C/c1ccccc1[N+](=O)[O-]	FAS TE block 80 (no result: UCH37 inh) | FAS-TE conf inactive
Cc1ccc(C2C(/C=C3/SC(=S)NC3=O)=C(c3cccs3)Oc3ccccc32)cc1 (stereo unspecified)	FAS TE block 64, ALR H2O2 inh 99 | FAS-TE conf inactive
COc1ccc(-c2cc(C(=O)Nc3ccccc3O)c3ccccc3n2)cc1OC	none
Cc1cccc(NC(=O)c2nc[nH]c2C(=O)NCCN(CCNC(=O)c2[nH]cnc2C(=O)Nc2cccc(C)c2)CCNC(=O)c2[nH]cnc2C(=O)Nc2cccc(C)c2)c1	FAS TE block 84 (no result: PfM18AAP inh) | FAS-TE conf inactive
